Among the data in ChEMBL document CHEMBL1150161, “New taxane diterpenoids from the leaves and twigs of Taxus sumatrana” (J Nat Prod, 2002) are IC50 values, retold here.

Broadly, the IC50 is the concentration that inhibits the measured activity by half. Low values mean greater potency, high ones weaker potency.

In one assay the test system is KB. Put plainly: Cytotoxicity against human KB cells after 72 hrs by methylene blue assay. The assay is classed as functional, cell-based. Summed up: (§1)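 Cells kept in RPMI-1640 at 37 °C under 5% CO2, seeded at 2880 cells/well and left 3 h before sample or standard drug was added. Samples prepared at 1, 10, 40 and 100 µg/mL (stock, not final). Incubated 37 °C for 3 days. Cells then fixed in 10% formaldehyde/0.9% saline, stained with methylene blue in borate buffer, and eluted with EtOH–0.1 M HCl (1:1). Read at A650. IC50 is the concentration giving 50% absorbance reduction versus untreated cells.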

A short description of assay [1]: Cytotoxicity against human HEPA 59T/VGH cells after 72 hrs by methylene blue assay. The assay is classed as functional, cell-based. The gist of the method: as §1

The structures appear in SMILES notation. Converted amounts (≈) assume the structure as drawn.

In the case of `CC(=O)O[C@H]1C[C@@]23C(=C1C)[C@@](O)(C(=O)OC2(C)C)[C@]1(C)[C@@H](OC(C)=O)C[C@H]2OC[C@@]2(OC(C)=O)[C@H]1[C@@H]3OC(=O)c1ccccc1`, the IC50 in the assay on KB was 8.96 µg/mL (≈ 14.3 µM); in assay [1] it was 3.09 µg/mL (≈ 4.93 µM).

With `CC(=O)O[C@H]1C[C@H]2OC[C@@]2(OC(C)=O)[C@H]2[C@H](OC(C)=O)[C@]3(C(C)(C)O)C[C@H](OC(=O)c4ccccc4)C(C)=C3[C@@H](OC(=O)c3ccccc3)[C@H](OC(C)=O)[C@]12C`, the IC50 is 9.69 µg/mL (≈ 12.5 µM) in the assay on KB and more than 20 µg/mL in assay [1].

Turning to `CC(=O)O[C@H]1C[C@@]23C(=C1C)[C@@](O)(C(=O)OC2(C)C)[C@@]1(C)[C@H]([C@@H]3OC(=O)c2ccccc2)[C@]2(OC(C)=O)CO[C@@H]2C[C@@H]1O`, the IC50 was 2.91 µg/mL (≈ 4.98 µM) in the assay on KB and 13.9 µg/mL (≈ 23.8 µM) in assay [1].

For the molecule `CC(=O)O[C@H]1C[C@@]2(O)[C@H]3OC[C@]4(O)[C@@H](OC(C)=O)C[C@H](OC(=O)c5ccccc5)[C@](C)([C@H]34)[C@@H](OC(=O)c3ccccc3)[C@H](OC(C)=O)C(=C1C)C2(C)C`, the results for the IC50 (in the assay with KB; in assay [1]) were 12.8 µg/mL (≈ 17.4 µM) and 7.02 µg/mL (≈ 9.55 µM), respectively.

As to `CC(=O)O[C@H]1C[C@]2(C(C)(C)O)C(=C1C)[C@@H](OC(C)=O)[C@H](OC(C)=O)[C@@]1(C)[C@@H](OC(C)=O)C[C@H]3OC[C@@]3(OC(C)=O)[C@H]1[C@@H]2OC(C)=O`, the IC50 in the assay with KB turned out to be 4.92 µg/mL (≈ 7.54 µM); in assay [1] it was 6.02 µg/mL (≈ 9.22 µM).

As to `CC(=O)O[C@@]12CO[C@@H]1C[C@H](OC(=O)c1ccccc1)[C@]1(C)[C@@H]2[C@H](OC(=O)c2ccccc2)[C@]23C[C@H](OC(=O)c4ccccc4)C(C)=C2[C@@]1(O)C(=O)OC3(C)C`, the results for the IC50 (in the assay with KB; in assay [1]) were 15.4 µg/mL (≈ 20.6 µM) and 4.83 µg/mL (≈ 6.43 µM), respectively.

Take `CO[C@@]12[C@H](COC(N)=O)C3=C(C(=O)C(C)=C(N)C3=O)N1C[C@@H]1N[C@@H]12` [MITOMYCIN]: the IC50 (in the assay with KB; in assay [1]) was 0.01 µg/mL (≈ 0.0299 µM) each time.

As to `CC(=O)O[C@H]1C(=O)[C@@]2(C)[C@H]([C@H](OC(=O)c3ccccc3)[C@]3(O)C[C@H](OC(=O)[C@H](O)[C@@H](NC(=O)c4ccccc4)c4ccccc4)C(C)=C1C3(C)C)[C@]1(OC(C)=O)CO[C@@H]1C[C@@H]2O` [PACLITAXEL], the IC50 (with KB; in assay [1]) was 0.001 µg/mL (≈ 0.00117 µM) in each case.

For the molecule `CC(=O)O[C@H]1C2[C@@](C)([C@@H](O)C[C@H]3OC[C@@]23OC(C)=O)[C@@H](O)[C@H](O)C2=C(C)[C@@H](O)C[C@]21C(C)(C)O` (some centres not stated) [TAXUMAIROL Q], the IC50 with KB came to 16.2 µg/mL (≈ 33.5 µM); in assay [1] it was 14.5 µg/mL (≈ 30 µM).

With `C=C1[C@@H](O)C[C@H](OC(C)=O)[C@]2(C)[C@@H](OC(C)=O)[C@H](OC(C)=O)C3=C(C)C(=O)C[C@@H]([C@@H](OC(C)=O)[C@H]12)C3(C)C` [TAXUSPINE F], the IC50 in the assay with KB was 16.9 µg/mL (≈ 31.6 µM); in assay [1] it was 3.31 µg/mL (≈ 6.19 µM).

As for `CC(=O)O[C@@]12CO[C@@H]1C[C@H](O)[C@]1(C)[C@@H]2[C@H](OC(=O)c2ccccc2)[C@]23C[C@H](O)C(C)=C2[C@@]1(O)C(=O)OC3(C)C` [WALLIFOLIOL], the values for the IC50 (with KB; in assay [1]) were 0.56 µg/mL (≈ 1.03 µM) and 0.1 µg/mL (≈ 0.184 µM), respectively.
